≈ marks a conversion by molar mass, not a printed value. Calls of active or inactive are those of the source. The rule behind the calls is not given here.
Columns and labels:
MCF7 = assay: Cytotoxicity against human MCF7 cells assessed as growth inhibition at 10 uM after 48 hrs by sulphorhodamine B assay; format: functional; conditions: MCF7, 48 h, read-out: GI
Summary of the method: (§1)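 NCI-60 one-dose screen per the NCI Drug Evaluation Branch protocol. Cells given a single 10 µM concentration with 48 h continuous exposure. Growth estimated by sulphorhodamine B protein assay. Result expressed as percentage growth inhibition relative to untreated growth.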

SF-268 = assay: Cytotoxicity against human SF268 cells assessed as growth inhibition at 10 uM after 48 hrs by sulphorhodamine B assay; format: functional; conditions: SF-268, 48 h, read-out: GI; summary of the method: as §1
HCT-15 = assay: Cytotoxicity against human HCT15 cells assessed as growth inhibition at 10 uM after 48 hrs by sulphorhodamine B assay; format: functional; conditions: HCT-15, 48 h, read-out: GI; summary of the method: as §1
[1] = Cytotoxicity against human EKVX cells assessed as growth inhibition at 10 uM after 48 hrs by sulphorhodamine B assay; format: functional; conditions: read-out: GI; summary of the method: as §1
MOLT-4 = assay: Cytotoxicity against human MOLT4 cells assessed as growth inhibition at 10 uM after 48 hrs by sulphorhodamine B assay; format: functional; conditions: MOLT-4, 48 h, read-out: GI; summary of the method: as §1
UO-31 = assay: Cytotoxicity against human UO31 cells assessed as growth inhibition at 10 uM after 48 hrs by sulphorhodamine B assay; format: functional; conditions: UO-31, 48 h, read-out: GI; summary of the method: as §1
A549 = assay: Cytotoxicity against human A549 cells assessed as growth inhibition at 10 uM after 48 hrs by sulphorhodamine B assay; format: functional; conditions: A549, 48 h, read-out: GI; summary of the method: as §1
HT-29 = assay: Cytotoxicity against human HT-29 cells assessed as growth inhibition at 10 uM after 48 hrs by sulphorhodamine B assay; format: functional; conditions: HT-29, 48 h, read-out: GI; summary of the method: as §1
HCT-116 = assay: Cytotoxicity against human HCT116 cells assessed as growth inhibition at 10 uM after 48 hrs by sulphorhodamine B assay; format: functional; conditions: HCT-116, 48 h, read-out: GI; summary of the method: as §1
OVCAR-4 = assay: Cytotoxicity against human OVCAR4 cells assessed as growth inhibition at 10 uM after 48 hrs by sulphorhodamine B assay; format: functional; conditions: OVCAR-4, 48 h, read-out: GI; summary of the method: as §1
SNB-75 = assay: Cytotoxicity against human SNB75 cells assessed as growth inhibition at 10 uM after 48 hrs by sulphorhodamine B assay; format: functional; conditions: SNB-75, 48 h, read-out: GI; summary of the method: as §1
[2] = Displacement of methyl green from DNA (unknown origin) after 24 hrs
Summary of the method: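 DNA-methyl green complex was stirred in 0.05 M Tris-HCl pH 7.5 with 7.5 mmol MgSO4 at 37 °C for 24 h. Compound was dried down from EtOH in tubes and the DNA-methyl green solution added. A630 was read initially and after 24 h dark incubation at room temperature, corrected and normalized to untreated complex. IC50 is the concentration giving a 50% absorbance decrease; mean ± SD, n = 6.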

SK-MEL-2 = assay: Cytotoxicity against human SK-MEL-2 cells assessed as growth inhibition at 10 uM after 48 hrs by sulphorhodamine B assay; format: functional; conditions: SK-MEL-2, 48 h, read-out: GI; summary of the method: as §1
MDA-MB-435 = assay: Cytotoxicity against human MDA-MB-435 cells assessed as growth inhibition at 10 uM after 48 hrs by sulphorhodamine B assay; format: functional; conditions: MDA-MB-435, 48 h, read-out: GI; summary of the method: as §1
U-251 = assay: Cytotoxicity against human U251 cells assessed as growth inhibition at 10 uM after 48 hrs by sulphorhodamine B assay; format: functional; conditions: U-251, 48 h, read-out: GI; summary of the method: as §1
IGROV-1 = assay: Cytotoxicity against human IGROV1 cells assessed as growth inhibition at 10 uM after 48 hrs by sulphorhodamine B assay; format: functional; conditions: IGROV-1, 48 h, read-out: GI; summary of the method: as §1
SR = assay: Cytotoxicity against human SR cells assessed as growth inhibition at 10 uM after 48 hrs by sulphorhodamine B assay; format: functional; conditions: read-out: GI; summary of the method: as §1
SK-MEL-5 = assay: Cytotoxicity against human SK-MEL-5 cells assessed as growth inhibition at 10 uM after 48 hrs by sulphorhodamine B assay; format: functional; conditions: SK-MEL-5, 48 h, read-out: GI; summary of the method: as §1
LOX IMVI = assay: Cytotoxicity against human LOXIMVI cells assessed as growth inhibition at 10 uM after 48 hrs by sulphorhodamine B assay; format: functional; conditions: read-out: GI; summary of the method: as §1
CAKI-1 = assay: Cytotoxicity against human Caki1 cells assessed as growth inhibition at 10 uM after 48 hrs by sulphorhodamine B assay; format: functional; conditions: CAKI-1, 48 h, read-out: GI; summary of the method: as §1
OVCAR-5 = assay: Cytotoxicity against human OVCAR5 cells assessed as growth inhibition at 10 uM after 48 hrs by sulphorhodamine B assay; format: functional; conditions: OVCAR-5, 48 h, read-out: GI; summary of the method: as §1
PC-3 = assay: Cytotoxicity against human PC3 cells assessed as growth inhibition at 10 uM after 48 hrs by sulphorhodamine B assay; format: functional; conditions: PC-3, 48 h, read-out: GI; summary of the method: as §1
RPMI-8226 = assay: Cytotoxicity against human RPMI8226 cells assessed as growth inhibition at 10 uM after 48 hrs by sulphorhodamine B assay; format: functional; conditions: RPMI-8226, 48 h, read-out: GI; summary of the method: as §1
SK-OV-3 = assay: Cytotoxicity against human SKOV3 cells assessed as growth inhibition at 10 uM after 48 hrs by sulphorhodamine B assay; format: functional; conditions: SK-OV-3, 48 h, read-out: GI; summary of the method: as §1
HOP-92 = assay: Cytotoxicity against human HOP92 cells assessed as growth inhibition at 10 uM after 48 hrs by sulphorhodamine B assay; format: functional; conditions: HOP-92, 48 h, read-out: GI; summary of the method: as §1
RXF 393 = assay: Cytotoxicity against human RXF393 cells assessed as growth inhibition at 10 uM after 48 hrs by sulphorhodamine B assay; format: functional; conditions: RXF 393, 48 h, read-out: GI; summary of the method: as §1
M14 = assay: Cytotoxicity against human M14 cells assessed as growth inhibition at 10 uM after 48 hrs by sulphorhodamine B assay; format: functional; conditions: M14, 48 h, read-out: GI; summary of the method: as §1
HL-60(TB) = assay: Cytotoxicity against human HL-60(TB) cells assessed as growth inhibition at 10 uM after 48 hrs by sulphorhodamine B assay; format: functional; conditions: HL-60, 48 h, read-out: GI
Summary of the method: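 NCI-60 one-dose primary screen run to the Drug Evaluation Branch protocol. Cells are exposed to a single 10 µM concentration for 48 h continuously, and growth is read by SRB protein assay. Data are reported as percent growth of treated cells, expressed as % growth inhibition.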

Hs-578T = assay: Cytotoxicity against human Hs578T cells assessed as growth inhibition at 10 uM after 48 hrs by sulphorhodamine B assay; format: functional; conditions: read-out: GI; summary of the method: as §1
ACHN = assay: Cytotoxicity against human ACHN cells assessed as growth inhibition at 10 uM after 48 hrs by sulphorhodamine B assay; format: functional; conditions: read-out: GI; summary of the method: as §1
A498 = assay: Cytotoxicity against human A498 cells assessed as growth inhibition at 10 uM after 48 hrs by sulphorhodamine B assay; format: functional; conditions: A498, 48 h, read-out: GI; summary of the method: as §1
NCI-H23 = assay: Cytotoxicity against human NCI-H23 cells assessed as growth inhibition at 10 uM after 48 hrs by sulphorhodamine B assay; format: functional; conditions: NCI-H23, 48 h, read-out: GI; summary of the method: as §1
[3] = Binding affinity to DNA (unknown origin) at 5 mg/mL by RP-TLC plate analysis
Summary of the method: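 Reversed-phase C18 TLC plates pre-developed in methanol/water 8:2. Compound spotted at origin (5 mg/mL in methanol), then DNA (1 mg/mL in water/methanol 8:2) applied at the same spot. Plates developed in the same eluent; DNA located by anisaldehyde spray (blue). Ethidium bromide as positive control.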

NCI/ADR-RES = assay: Cytotoxicity against human NCI/ADR-RES cells assessed as growth inhibition at 10 uM after 48 hrs by sulphorhodamine B assay; format: functional; conditions: read-out: GI; summary of the method: as §1
SNB-19 = assay: Cytotoxicity against human SNB19 cells assessed as growth inhibition at 10 uM after 48 hrs by sulphorhodamine B assay; format: functional; conditions: SNB-19, 48 h, read-out: GI; summary of the method: as §1
UACC-62 = assay: Cytotoxicity against human UACC62 cells assessed as growth inhibition at 10 uM after 48 hrs by sulphorhodamine B assay; format: functional; conditions: UACC-62, 48 h, read-out: GI; summary of the method: as §1
K562 = assay: Cytotoxicity against human K562 cells assessed as growth inhibition at 10 uM after 48 hrs by sulphorhodamine B assay; format: functional; conditions: K562, 48 h, read-out: GI; summary of the method: as §1
NCI-H522 = assay: Cytotoxicity against human NCI-H522 cells assessed as growth inhibition at 10 uM after 48 hrs by sulphorhodamine B assay; format: functional; conditions: NCI-H522, 48 h, read-out: GI; summary of the method: as §1
DU-145 = assay: Cytotoxicity against human DU145 cells assessed as growth inhibition at 10 uM after 48 hrs by sulphorhodamine B assay; format: functional; conditions: DU-145, 48 h, read-out: GI; summary of the method: as §1
SF-295 = assay: Cytotoxicity against human SF295 cells assessed as growth inhibition at 10 uM after 48 hrs by sulphorhodamine B assay; format: functional; conditions: SF-295, 48 h, read-out: GI; summary of the method: as §1
CCRF-CEM = assay: Cytotoxicity against human CCRF-CEM cells assessed as growth inhibition at 10 uM after 48 hrs by sulphorhodamine B assay; format: functional; conditions: read-out: GI; summary of the method: as §1
T47D = assay: Cytotoxicity against human T47D cells assessed as growth inhibition at 10 uM after 48 hrs by sulphorhodamine B assay; format: functional; conditions: read-out: GI; summary of the method: as §1

CC1CCCc2c1nc1[nH]c(=S)n(-c3ccccc3)c(=N)c1c2-c1ccc(Cl)cc1 (centres undefined)
inhibition of growth at 10 µM (MCF7): < 10% | inhibition of growth at 10 µM (SF-268): < 10% | inhibition of growth at 10 µM (HCT-15): 10% | inhibition of growth at 10 µM [1]: 31% | inhibition of growth at 10 µM (MOLT-4): 40% | inhibition of growth at 10 µM (UO-31): 44.4% | inhibition of growth at 10 µM (A549): 18.9% | inhibition of growth at 10 µM (HT-29): < 10% | inhibition of growth at 10 µM (HCT-116): 34% | inhibition of growth at 10 µM (OVCAR-4): 14.5% | inhibition of growth at 10 µM (SNB-75): 13.9% | IC50 [2]: 0.097 mg/L (≈ 0.224 µM) | inhibition of growth at 10 µM (SK-MEL-2): 11.3% | inhibition of growth at 10 µM (MDA-MB-435): < 10% | inhibition of growth at 10 µM (U-251): 15.2% | inhibition of growth at 10 µM (IGROV-1): 33.3% | inhibition of growth at 10 µM (SR): < 10% | inhibition of growth at 10 µM (SK-MEL-5): 12% | inhibition of growth at 10 µM (LOX IMVI): 13.1% | inhibition of growth at 10 µM (CAKI-1): < 10% | inhibition of growth at 10 µM (OVCAR-5): 14.3% | inhibition of growth at 10 µM (PC-3): 21% | inhibition of growth at 10 µM (RPMI-8226): 66% | inhibition of growth at 10 µM (SK-OV-3): 10.4% | inhibition of growth at 10 µM (HOP-92): 26.2% | inhibition of growth at 10 µM (RXF 393): 17.8% | inhibition of growth at 10 µM (M14): 17.3% | inhibition of growth at 10 µM (HL-60(TB)): 24.2% | inhibition of growth at 10 µM (Hs-578T): < 10% | inhibition of growth at 10 µM (ACHN): 11.3% | inhibition of growth at 10 µM (A498): 25.2% | inhibition of growth at 10 µM (NCI-H23): 11.5% | Activity [3]: Active | inhibition of growth at 10 µM (NCI/ADR-RES): 11.4% | inhibition of growth at 10 µM (SNB-19): < 10% | inhibition of growth at 10 µM (UACC-62): 25.3% | inhibition of growth at 10 µM (K562): 28.5% | inhibition of growth at 10 µM (NCI-H522): 31% | inhibition of growth at 10 µM (DU-145): 13% | inhibition of growth at 10 µM (SF-295): 12.8% | inhibition of growth at 10 µM (CCRF-CEM): 20.7% | inhibition of growth at 10 µM (T47D): 50%

CC[n+]1c(-c2ccccc2)c2cc(N)ccc2c2ccc(N)cc21.[Br-] [HOMIDIUM BROMIDE]
IC50 [2]: 0.004 mg/L | Activity [3]: Active

Reference: ChEMBL document CHEMBL2375313, “Synthesis, in vitro antitumor evaluation and DNA-binding study of novel tetrahydroquinolines and some derived tricyclic and tetracyclic ring systems” (Eur J Med Chem, 2013)
